In ChEMBL document CHEMBL1127399, “4,7 beta-Dimethyl-4-azacholestan-3-one (MK-386) and related 4-azasteroids as selective inhibitors of human type 1 5 alpha-reductase” (J Med Chem, 1994):

Assays:
[1] = biological target: T1, 3-oxo-5-alpha-steroid 4-dehydrogenase 2 (Homo sapiens, UniProt P31213); test: Inhibition of type 2 steroid-5-alpha-reductase
T1 sequence (P31213 whole entry): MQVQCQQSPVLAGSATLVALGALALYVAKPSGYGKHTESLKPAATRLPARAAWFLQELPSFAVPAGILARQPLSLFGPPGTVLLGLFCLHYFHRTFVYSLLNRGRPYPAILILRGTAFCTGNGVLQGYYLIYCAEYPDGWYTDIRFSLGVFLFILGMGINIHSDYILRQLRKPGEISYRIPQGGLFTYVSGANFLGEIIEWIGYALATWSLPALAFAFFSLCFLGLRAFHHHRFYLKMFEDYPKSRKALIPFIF
In short: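 Baculovirus-expressed recombinant human type 2 5α-reductase preincubated 18 h at 4 °C with inhibitor (1–10 000 nM, serially diluted from ethanol) in 40 mM sodium citrate pH 5.5, 500 μM NADPH, 1 mM DTT, 1 mg/mL BSA. Conversion of [7-³H]testosterone to DHT monitored by HPLC. IC50 averaged over at least three determinations.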

[2] = biological target: T2, 3-oxo-5-alpha-steroid 4-dehydrogenase 1 (Homo sapiens, UniProt P18405); test: Inhibition of type 1 steroid-5-alpha-reductase
T2 sequence (P18405 whole entry): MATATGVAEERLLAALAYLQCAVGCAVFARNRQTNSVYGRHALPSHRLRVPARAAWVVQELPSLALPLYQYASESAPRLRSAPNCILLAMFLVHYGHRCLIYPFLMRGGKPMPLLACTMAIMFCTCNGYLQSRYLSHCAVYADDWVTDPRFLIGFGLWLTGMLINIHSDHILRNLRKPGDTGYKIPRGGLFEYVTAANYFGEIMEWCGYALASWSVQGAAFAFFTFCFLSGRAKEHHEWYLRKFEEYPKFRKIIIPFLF
In short: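 Baculovirus-expressed recombinant human type 1 5α-reductase preincubated 18 h at 4 °C with inhibitor (0.1–1000 nM, serial dilutions from ethanol) in 40 mM sodium phosphate pH 7.0, 500 μM NADPH, 1 mM DTT, 1 mg/mL BSA. Reaction started with [7-³H]testosterone (final 0.3 μM) plus NADPH, 90 min at 37 °C; T and DHT separated by HPLC. IC50, mean of ≥3 determinations.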

SMILES	IC50 [1]	IC50 [2]
CCC[C@H]1C=C2NC(=O)CC[C@]2(C)C2CC[C@]3(C)C(C(C)CCCC(C)C)CCC3C21 (stereo not given in full)	713 nM	58 nM
CC(C)CCCC(C)C1CCC2C3C(CC[C@]12C)[C@@]1(C)CCC(=O)NC1C[C@@H]3c1ccccc1 (stereo not given in full)	443 nM	> 1000 nM
CC[C@H]1C=C2N(C)C(=O)CC[C@]2(C)C2CC[C@]3(C)C(C(C)CCCC(C)C)CCC3C21 (stereo not given in full)	2120 nM	9.5 nM
CC(C)CCCC(C)C1CCC2C3C(CC[C@]12C)[C@@]1(C)CCC(=O)N(C)C1=C[C@@H]3c1ccccc1 (stereo not given in full)	2170 nM	> 1000 nM
CCC[C@H]1CC2N(C)C(=O)CC[C@]2(C)C2CC[C@]3(C)C(C(C)CCCC(C)C)CCC3C21 (stereo not given in full)	580 nM	20 nM
C=CCN1C(=O)CC[C@]2(C)C3CC[C@]4(C)C(C(C)CCCC(C)C)CCC4C3[C@@H](C)CC12 (stereo not given in full)	1300 nM	42 nM
C[C@]12CCC3C(CNC4=CC(=O)CC[C@@]43C)C1CCC2C(=O)NC(c1ccccc1)c1ccccc1 (stereo not given in full)	< 0.1 nM	186 nM
CC[C@H]1C=C2NC(=O)CC[C@]2(C)C2CC[C@]3(C)C(C(C)CCCC(C)C)CCC3C21 (stereo not given in full)	1050 nM	8.6 nM
CC(C)CCCC(C)C1CCC2C3CC=C4NC(=O)CC[C@]4(C)C3CC[C@]12C (stereo not given in full)		19.1 nM
CC(C)CCCC(C)C1CCC2C3C(CC[C@]12C)[C@@]1(C)CCC(=O)N(C)C1C[C@@H]3c1ccccc1 (stereo not given in full)	428 nM	134 nM
CCC[C@H]1CC2NC(=O)CC[C@]2(C)C2CC[C@]3(C)C(C(C)CCCC(C)C)CCC3C21 (stereo not given in full)	1100 nM	9.5 nM
CC(C)CCCC(C)C1CCC2C3C(CC[C@]12C)[C@@]1(C)CCC(=O)NC1=C[C@@H]3c1ccccc1 (stereo not given in full)	1340 nM	> 1000 nM
CN1C(=O)CC[C@@H]2c3ccc(Cl)cc3CC[C@H]21 [BEXLOSTERIDE]	1750 nM	8.6 nM
CC(C)(C)NC(=O)[C@H]1CC[C@H]2[C@@H]3CC=C4C=C(C(=O)O)CC[C@]4(C)[C@H]3CC[C@]12C [EPRISTERIDE]	0.6 nM	> 1000 nM
CC(C)(C)NC(=O)[C@H]1CC[C@H]2[C@@H]3CC[C@H]4NC(=O)C=C[C@]4(C)[C@H]3CC[C@]12C [FINASTERIDE]	< 0.1 nM	52 nM

The remaining lines, values ahead:

IC50 [1]	IC50 [2]	SMILES
5.4 nM	8.4 nM	CCC[C@H]1C=C2N(C)C(=O)CC[C@]2(C)C2CC[C@]3(C)C(C(C)CCCC(C)C)CCC3C21 (stereo not given in full)
	4.3 nM	CC(C)CCCC(C)C1CCC2C3CC=C4N(C)C(=O)CC[C@]4(C)C3CC[C@]12C (stereo not given in full)
298 nM	1.6 nM	CC(C)CCCC(C)C1CCC2C3C(CC[C@]12C)[C@@]1(C)C=CC(=O)NC1C[C@@H]3C (stereo not given in full)
330 nM	5.7 nM	CC[C@H]1CC2N(C)C(=O)CC[C@]2(C)C2CC[C@]3(C)C(C(C)CCCC(C)C)CCC3C21 (stereo not given in full)
125 nM	2 nM	CC(C)CCCC(C)C1CCC2C3C(CC[C@]12C)[C@@]1(C)C=CC(=O)N(C)C1C[C@@H]3C (stereo not given in full)
154 nM	0.9 nM	CC(C)CCCC(C)[C@H]1CCC2C3C(CC[C@@]21C)[C@@]1(C)CCC(=O)N(C)C1C[C@@H]3C (stereo not given in full)
	5 nM	CC(C)CCCC(C)C1CCC2C3CCC4NC(=O)C=C[C@]4(C)C3CC[C@]12C (stereo not given in full)
859 nM	2.5 nM	CC(C)CCCC(C)C1CCC2C3C(CC[C@]12C)[C@@]1(C)CCC(=O)NC1=C[C@@H]3C (stereo not given in full)
218 nM	1.7 nM	CC(C)CCCC(C)C1CCC2C3CCC4N(C)C(=O)CC[C@]4(C)C3CC[C@]12C (stereo not given in full)
218 nM	2.6 nM	CC(C)CCCC(C)C1CCC2C3CCC4NC(=O)CC[C@]4(C)C3CC[C@]12C (stereo not given in full)
1390 nM	3.3 nM	CCN1C(=O)CC[C@]2(C)C3CC[C@]4(C)C(C(C)CCCC(C)C)CCC4C3[C@@H](C)CC12 (stereo not given in full)
280 nM	2.7 nM	CC[C@H]1CC2NC(=O)CC[C@]2(C)C2CC[C@]3(C)C(C(C)CCCC(C)C)CCC3C21 (stereo not given in full)
280 nM	2.6 nM	CC(C)CCCC(C)C1CCC2C3C(CC[C@]12C)[C@@]1(C)CCC(=O)NC1C[C@@H]3C (stereo not given in full)
147 nM	0.6 nM	CC(C)CCCC(C)C1CCC2C3C(CC[C@]12C)[C@@]1(C)CCC(=O)N(C)C1=C[C@@H]3C (stereo not given in full)
